Activity calls are given as the source filed them. The rule behind the calls is not given here.
Columns and labels:
[1] = Solubility in pH 7.4 buffer; format: physicochemical
[2] = Chemical stability in presence of GSH; format: physicochemical
Rattus norvegicus [3] = organism: Rattus norvegicus; test: Inhibition of glucose-stimulated insulin secretion in dispersed rat pancreatic islets at 10 uM incubated for 2 hrs by ELISA; format: functional
Procedure, shortened: (§1)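 Dispersed islets from male Sprague Dawley rats (collagenase digestion, Histopaque purification, Accutase dispersal, cultured up to 4 days). Pre-incubated 1 h in Krebs-Ringer with 5.6 mM glucose, then 2 h at 37 °C with 15 mM glucose, ±10 nM GLP1(9-36)NH2, ±compound 10 µM, DMSO vehicle; insulin by HTRF ELISA as % of total, n-fold vs control; N≥9.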

[4] = Metabolic lability in mouse liver microsomes incubated up to 20 mins by LC-MS/MS analysis
[5] = Volume of distribution at steady state in Wistar rat at 3 mg/kg, iv administered as single dose treated 2 hrs after dosing with 40 mg/kg, po OATP/MRP2 inhibitor rifampicin and measured up to 24 hrs ESI-LC/MS-MS analysis; format: ADME, organism-based; details: in vivo, read-out: Vdss
[6] = Apparent permeability from apical and basolateral in human Caco2/TC7 cells at apical pH 6.5 with 0.5% BSA and basolateral pH 7.4 with 5% BSA at 20 uM incubated for 2 hrs by LC-MS/MS analysis; details: caco2/tc7, pH 6.5 apical, pH 7.4 basolateral
[7] = Clearance in mouse hepatocytes assessed per million cells by LC-MS/MS analysis; format: ADME, cell-based, Hepatocyte
Procedure, shortened: (§2)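 Intrinsic clearance in primary human hepatocytes ([…] as printed) or mouse hepatocytes, compound 0.5–5 µM; quinidine or ketoconazole added to define CYP2D6/CYP3A4 contribution; LC-MS/MS analysis.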

[8] = Clearance in Wistar rat at 3 mg/kg, iv administered as single dose measured up to 24 hrs ESI-LC/MS-MS analysis; details: in vivo
OATP1B3 = biological target: T1, OATP1B3 (Homo sapiens, UniProt Q9NPD5); test: Substrate activity at human OATP1B3 expressed in HEK293 cells assessed as increase in compound uptake at 1 uM incubated up to 15 mins LC-MS/MS analysis relative to control relative to control; format: ADME, cell-based; details: HEK293 cells expressing human OATP1B3, read-out: FC
T1 sequence (Q9NPD5 whole entry): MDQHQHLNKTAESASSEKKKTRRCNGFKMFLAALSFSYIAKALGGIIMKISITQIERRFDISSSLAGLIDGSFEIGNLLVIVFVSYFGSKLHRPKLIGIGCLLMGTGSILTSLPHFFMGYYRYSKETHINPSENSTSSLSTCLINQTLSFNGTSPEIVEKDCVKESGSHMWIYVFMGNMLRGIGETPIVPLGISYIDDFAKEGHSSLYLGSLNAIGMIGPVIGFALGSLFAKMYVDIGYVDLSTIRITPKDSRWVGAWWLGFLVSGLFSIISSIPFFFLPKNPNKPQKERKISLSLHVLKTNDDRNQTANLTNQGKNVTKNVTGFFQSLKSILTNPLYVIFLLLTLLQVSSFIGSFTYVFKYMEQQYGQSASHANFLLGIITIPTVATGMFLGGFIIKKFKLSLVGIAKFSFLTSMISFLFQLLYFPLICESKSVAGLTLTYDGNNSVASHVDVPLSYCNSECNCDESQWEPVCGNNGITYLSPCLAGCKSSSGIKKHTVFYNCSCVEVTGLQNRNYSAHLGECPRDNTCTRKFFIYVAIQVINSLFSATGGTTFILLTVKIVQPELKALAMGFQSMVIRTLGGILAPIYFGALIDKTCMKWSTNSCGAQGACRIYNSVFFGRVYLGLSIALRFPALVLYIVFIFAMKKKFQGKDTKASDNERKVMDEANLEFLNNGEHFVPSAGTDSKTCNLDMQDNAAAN
Procedure, shortened: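 HEK-TR cells overexpressing hOATP1B1 or hOATP1B3, run in parallel with control HEK-TR cells, seeded at 1 x 10⁵ cells/well one day before. Time-dependent uptake of 1 μM compound in HBSS at 37 °C, quadruplicates. Uptake stopped with ice-cold buffer, cells washed, lysed and quantified by LC-MS/MS. Uptake ratio calculated against the control cells.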

[9] = Oral bioavailability in C57Bl6 mouse at 10 mg/kg administered as single dose measured up to 24 hrs ESI-LC/MS-MS analysis; format: ADME, organism-based; details: in vivo
Procedure, shortened: (§3)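 Single dose of compound: 3 mg/kg i.v. in solution (75% water : 25% of 75% Glycoferol/25% Cremophor) or 10 mg/kg p.o. as wet-milled suspension (0.6% methylcellulose, 0.5% Tween 80 in water); male Wistar rats n=3 per route, female C57Bl6 mice n=24 per route. Plasma sampled 0.25–24 h (p.o.), 0.083–24 h (i.v.); heparinized plasma, acetonitrile precipitation, ESI-LC/MS-MS (LOQ 1 ng/mL rat, 5 ng/mL mouse); noncompartmental analysis, linear trapezoidal.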

[10] = Cmax in C57Bl6 mouse at 10 mg/kg, po administered as single dose measured up to 24 hrs ESI-LC/MS-MS analysis; format: ADME, organism-based; set-up: dose 10 mg/kg, route oral; details: in vivo; procedure, shortened: as §3
[11] = Cmax in Wistar rat at 10 mg/kg, po administered as single dose measured up to 24 hrs ESI-LC/MS-MS analysis; format: ADME, organism-based; set-up: dose 10 mg/kg, route oral; details: in vivo; procedure, shortened: as §3
[12] = AUClast in C57Bl6 mouse at 10 mg/kg, po administered as single dose measured up to 24 hrs ESI-LC/MS-MS analysis; format: ADME, organism-based; set-up: dose 10 mg/kg, time < 24 hr, route oral; details: in vivo; procedure, shortened: as §3
[13] = Drug recovery in iv dosed rat bile assessed as metabolically unchanged compound level in rat fistula study; format: ADME, organism-based; details: read-out: Drug recovery
[14] = Lipophilicity, logD of the compound at pH 7.4 at 25 degC; format: physicochemical; details: buffer
[15] = Clearance in human hepatocytes assessed per million cells by LC-MS/MS analysis; format: ADME, cell-based, Hepatocyte; procedure, shortened: as §2
[16] = Chemical stability in pH 1.1 buffer; format: physicochemical
Rattus norvegicus [17] = organism: Rattus norvegicus; test: Improvement in 10 nM GLP1(9-36)NH2-mediated glucose-stimulated insulin secretion in dispersed rat pancreatic islets at 10 uM incubated for 2 hrs by ELISA; format: functional; procedure, shortened: as §1
Mus musculus = test: Suppression of blood glucose concentration in 0.3 to 4.5 mg/kg, ip GLP1(9-36)NH2-treated normoglycemic C57Bl/6J mouse at 30 mg/kg, po dosed 1 hrs before test by oral glucose-tolerance test; format: functional, organism-based
Procedure, shortened: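 Male C57Bl/6J mice aged 10–11 weeks, n=6, fasted overnight. Rifampicin 60 mg/kg p.o. 2.5 h before the oGTT, compound p.o. 1 h before, GLP1(9-36)NH2 i.p. (0.3, 1, 3, 4.5 mg/kg) 15 min before. Glucose 2 g/kg orally. Tail-vein blood glucose by glucometer at 0, 15, 30, 60 and 90 min.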

With `CC(C)(C)OC(=O)n1c2c(c3ccccc31)C[C@H]1C(=O)N3C[C@@H](CC(=O)O)C[C@H]3[C@@H]2N1C(=O)CC1CCC(F)(F)CC1` as the compound, how does the solubility [1] read?
Its solubility is greater than 853 µM.

What about the Stability [2] of the same compound?
Its Stability is 100%.

And the inhibition (Rattus norvegicus [3])?
The inhibition was “inactive”.

What about the metabolized at 20 min [4] of the same compound?
Its metabolized at 20 min is 5%.

What about the Vd [5] of the same compound?
Its Vd is 0.815 L/kg.

And the Papp [6]?
Its Papp is 32 ×10⁻⁷ cm/s.

What about the CLH [7] of the same compound?
Its CLH is 0.145 mL/h/10^6 cells.

And the CL [8]?
Its CL is 7.06 L/h/kg.

And the uptake ratio at 0.25 h, 1 µM (OATP1B3)?
Its uptake ratio at 0.25 h, 1 µM is 6 to 22.

What about the bioavailability [9] of the same compound?
Its bioavailability is 7.2%.

What about the Cmax [10] of the same compound?
The Cmax was 227 ng/mL.

And the Cmax [11]?
Its Cmax is 106 ng/mL.

What about the AUC(0-t) at 24 h [12] of the same compound?
The AUC(0-t) at 24 h was 109 ng·h/mL.

And the dose excreted [13]?
The dose excreted was 74%.

And the logD [14]?
Its logD is 1.7.

And the CLH [15]?
Its CLH is 0.184 mL/h/10^6 cells.

What about the Stability [16] of the same compound?
Its Stability is 98%.

And the Activity (Rattus norvegicus [17])?
Its Activity is “Active”.

What about the Activity (Mus musculus) of the same compound?
The Activity was “Dose-dependent effect”.
